Assay results as given in ChEMBL document CHEMBL1138404, “Bisindole alkaloids of the topsentin and hamacanthin classes from a marine sponge Spongosorites sp” (J Nat Prod, 2007).
≈ marks a conversion by molar mass, not a printed value.

Assays:
Staphylococcus aureus [1] = experiment: Antibacterial activity against methicillin-resistant Staphylococcus aureus 285; type: functional
Outline: (§1)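 Agar dilution MIC: Mueller Hinton agar plates containing 17 serial dilutions of sample (final 25 to 0.002 μg/mL), meropenem and imipenem as standards. Strains grown 18 h at 37 °C in Fleisch extract broth (10% horse serum for some strains), spotted onto plates by automatic inoculator; MIC read after 18 h incubation.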

Salmonella typhimurium = experiment: Antibacterial activity against […] Salmonella Typhimurium; type: functional, Salmonella enterica subsp. enterica serovar Typhimurium; conditions: Salmonella enterica; outline: as §1
Klebsiella oxytoca = experiment: Antibacterial activity against […] Klebsiella oxytoca 1082E; type: functional; outline: as §1
Escherichia coli [2] = experiment: Antibacterial activity against […] Escherichia coli 1507E; type: functional; outline: as §1
[3] = Cytotoxicity against human HCT15 cell line; type: cell-based; conditions: HCT-15 cells, read-out: ED50 (the source's name)
Pseudomonas aeruginosa [4] = experiment: Antibacterial activity against […] Pseudomonas aeruginosa 9027; type: functional; outline: as §1
Streptococcus pyogenes [5] = experiment: Antibacterial activity against methicillin-resistant Streptococcus pyogenes 308A; type: functional; outline: as §1
Escherichia coli [6] = experiment: Antibacterial activity against […] Escherichia coli DC0; type: functional; outline: as §1
Streptococcus pyogenes [7] = experiment: Antibacterial activity against methicillin-resistant Streptococcus pyogenes 77A; type: functional; outline: as §1
[8] = Cytotoxicity against human SK-OV-3 cell line; type: cell-based; conditions: SK-OV-3 cells, read-out: ED50 (the source's name)
Escherichia coli [9] = experiment: Antibacterial activity against […] Escherichia coli 078; type: functional; outline: as §1
Klebsiella aerogenes = experiment: Antibacterial activity against […] Klebsiella aerogenes 1522E; type: functional; outline: as §1
Staphylococcus aureus [10] = experiment: Antibacterial activity against methicillin-resistant Staphylococcus aureus SG511; type: functional; outline: as §1
[11] = Cytotoxicity against human A549 cell line; type: cell-based; conditions: A549 cells, read-out: ED50 (the source's name)
Staphylococcus aureus [12] = experiment: Antibacterial activity against methicillin-resistant Staphylococcus aureus 503; type: functional; outline: as §1
Enterobacter cloacae [13] = experiment: Antibacterial activity against […] Enterobacter cloacae P99; type: functional; outline: as §1
Escherichia coli [14] = experiment: Antibacterial activity against […] Escherichia coli TEM; type: functional; outline: as §1
[15] = Cytotoxicity against human SK-MEL-2 cell line; type: cell-based; conditions: SK-MEL-2 cells, read-out: ED50 (the source's name)
Enterococcus faecium = experiment: Antibacterial activity against […] Streptococcus faecium MD8b; type: functional; outline: as §1
Pseudomonas aeruginosa [16] = experiment: Antibacterial activity against […] Pseudomonas aeruginosa 1771; type: functional; outline: as §1
Enterobacter cloacae [17] = experiment: Antibacterial activity against […] Enterobacter cloacae 1321E; type: functional; outline: as §1
[18] = Cytotoxicity against human XF498 cell line; type: cell-based; conditions: XF498 cells, read-out: ED50 (the source's name)
Escherichia coli [19] = experiment: Antibacterial activity against […] Escherichia coli DC2; type: functional; outline: as §1
Pseudomonas aeruginosa [20] = experiment: Antibacterial activity against […] Pseudomonas aeruginosa 1771M; type: functional; outline: as §1
Pseudomonas aeruginosa [21] = experiment: Antibacterial activity against […] Pseudomonas aeruginosa 1592E; type: functional; outline: as §1

SMILES	MIC (Staphylococcus aureus [1]) [µg/mL]	MIC (Salmonella typhimurium) [µg/mL]	MIC (Klebsiella oxytoca) [µg/mL]	MIC (Escherichia coli [2]) [µg/mL]	CC50 [3] [µg/mL]	MIC (Pseudomonas aeruginosa [4]) [µg/mL]	MIC (Streptococcus pyogenes [5]) [µg/mL]	MIC (Escherichia coli [6]) [µg/mL]	MIC (Streptococcus pyogenes [7]) [µg/mL]	CC50 [8] [µg/mL]	MIC (Escherichia coli [9]) [µg/mL]	MIC (Klebsiella aerogenes) [µg/mL]	MIC (Staphylococcus aureus [10]) [µg/mL]	CC50 [11] [µg/mL]	MIC (Staphylococcus aureus [12]) [µg/mL]	MIC (Enterobacter cloacae [13]) [µg/mL]	MIC (Escherichia coli [14]) [µg/mL]	CC50 [15] [µg/mL]	MIC (Enterococcus faecium) [µg/mL]	CC50 [18] [µg/mL]	other results
O=C1N[C@@H](c2c[nH]c3ccccc23)CN=C1c1c[nH]c2ccccc12	> 25	> 25	> 25	> 25	4.1 (≈ 12.5 µM)	> 25	25 (≈ 76.1 µM)	> 25	25 (≈ 76.1 µM)	11.5 (≈ 35 µM)	> 25	> 25	> 25	8.3 (≈ 25.3 µM)	> 25	> 25	> 25	5 (≈ 15.2 µM)	> 25	17.1 (≈ 52.1 µM)	MIC (Pseudomonas aeruginosa [16]): 25 µg/mL (≈ 76.1 µM); MIC (Enterobacter cloacae [17]): > 25 µg/mL; MIC (Escherichia coli [19]): > 25 µg/mL; MIC (Pseudomonas aeruginosa [20]): > 25 µg/mL; MIC (Pseudomonas aeruginosa [21]): 25 µg/mL (≈ 76.1 µM)
O=C1NC[C@@H](c2c[nH]c3ccccc23)N=C1c1c[nH]c2ccccc12	> 25	> 25	> 25	> 25	4.79 (≈ 14.6 µM)	> 25	> 25	> 25	> 25	12.6 (≈ 38.4 µM)	> 25	> 25	> 25	11.7 (≈ 35.6 µM)	> 25	> 25	> 25	13.7 (≈ 41.7 µM)	> 25	24.1 (≈ 73.4 µM)	MIC (Pseudomonas aeruginosa [16]): 25 µg/mL (≈ 76.1 µM); MIC (Enterobacter cloacae [17]): > 25 µg/mL; MIC (Escherichia coli [19]): > 25 µg/mL; MIC (Pseudomonas aeruginosa [20]): > 25 µg/mL; MIC (Pseudomonas aeruginosa [21]): 25 µg/mL (≈ 76.1 µM)
O=C1NC[C@@H](c2c[nH]c3ccccc23)N[C@H]1c1c[nH]c2cc(Br)ccc12	> 25	> 25	> 25	> 25	> 10	> 25	25 (≈ 61.1 µM)	> 25	> 25	5.67 (≈ 13.9 µM)	> 25	> 25	> 25	9.67 (≈ 23.6 µM)	> 25	> 25	> 25	> 10	> 25	9.74 (≈ 23.8 µM)	MIC (Pseudomonas aeruginosa [16]): > 25 µg/mL; MIC (Enterobacter cloacae [17]): > 25 µg/mL; MIC (Escherichia coli [19]): > 25 µg/mL; MIC (Pseudomonas aeruginosa [20]): > 25 µg/mL; MIC (Pseudomonas aeruginosa [21]): > 25 µg/mL
O=C1N[C@H](c2c[nH]c3ccccc23)CN[C@H]1c1c[nH]c2cc(Br)ccc12	–	–	–	–	> 10	–	–	–	–	4.92 (≈ 12 µM)	–	–	–	> 10	–	–	–	> 10	–	> 10	–
O=C1NC[C@@H](c2c[nH]c3cc(Br)ccc23)N[C@H]1c1c[nH]c2ccccc12	> 25	> 25	> 25	> 25	6.3 (≈ 15.4 µM)	> 25	25 (≈ 61.1 µM)	> 25	> 25	6 (≈ 14.7 µM)	> 25	> 25	> 25	4.2 (≈ 10.3 µM)	> 25	> 25	> 25	7.1 (≈ 17.3 µM)	> 25	6.8 (≈ 16.6 µM)	MIC (Pseudomonas aeruginosa [16]): 25 µg/mL (≈ 61.1 µM); MIC (Enterobacter cloacae [17]): > 25 µg/mL; MIC (Escherichia coli [19]): > 25 µg/mL; MIC (Pseudomonas aeruginosa [20]): > 25 µg/mL; MIC (Pseudomonas aeruginosa [21]): 25 µg/mL (≈ 61.1 µM)
O=C1NC[C@@H](c2c[nH]c3ccccc23)N[C@H]1c1c[nH]c2ccccc12	–	–	–	–	> 10	–	–	–	–	9.64 (≈ 29.2 µM)	–	–	–	> 10	–	–	–	> 10	–	> 10	–
O=C1N[C@H](c2c[nH]c3cc(Br)ccc23)CN[C@H]1c1c[nH]c2ccccc12	> 25	> 25	> 25	> 25	6.3 (≈ 15.4 µM)	> 25	> 25	> 25	> 25	12.1 (≈ 29.6 µM)	> 25	> 25	> 25	7.5 (≈ 18.3 µM)	> 25	> 25	> 25	13.1 (≈ 32 µM)	> 25	19.1 (≈ 46.7 µM)	MIC (Pseudomonas aeruginosa [16]): 25 µg/mL (≈ 61.1 µM); MIC (Enterobacter cloacae [17]): > 25 µg/mL; MIC (Escherichia coli [19]): > 25 µg/mL; MIC (Pseudomonas aeruginosa [20]): > 25 µg/mL; MIC (Pseudomonas aeruginosa [21]): 25 µg/mL (≈ 61.1 µM)
